Active and inactive are the calls of the source. No cut-off for these calls is given here.
Assays:
[1] = Cytotoxicity against human HL60 cells after 48 hrs by MTT assay; assay type: functional, cell-based; conditions: HL-60, 48 h
Procedure, shortened: (§1)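 Cells grown at 37°C, 5% CO2 with 10% heat-inactivated FBS, penicillin, streptomycin and L-glutamine: HL-60 (suspension) in RPMI-1640, PC-3 in MEM. Seeded 6000 cells/well, exposed 48 h to a range of concentrations (DMSO vehicle, final below 1%). MTT (2.5 mg/mL) added for 4 h, formazan dissolved in DMSO, OD at 540 nm (ref. 620 nm); growth vs untreated cells.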

[2] = Cytotoxicity against human OVCAR5 cells after 48 hrs by MTT assay; assay type: functional, cell-based; conditions: OVCAR-5, 48 h
HT-29 = assay: Cytotoxicity against human HT-29 cells after 48 hrs by MTT assay; assay type: functional, cell-based; conditions: HT-29, 48 h
[3] = Cytotoxicity against human 786-O cells after 48 hrs by MTT assay; assay type: functional, cell-based; conditions: 786-0, 48 h
[4] = Cytotoxicity against human PC3 cells after 48 hrs by MTT assay; assay type: functional, cell-based; conditions: PC-3, 48 h; procedure, shortened: as §1
HL-60 [5] = assay: Induction of apoptosis in human HL60 cells assessed as chromatin condensation at 20 to 30 uM after 24 hrs by fluorescent microscopy; assay type: functional, cell-based
HL-60 [6] = assay: Induction of apoptosis in human HL60 cells assessed as loss of mitochondrial membrane potential after 24 hrs by Rhodamine-123 staining-based flow cytometric analysis; assay type: functional, cell-based
HL-60 [7] = assay: Induction of apoptosis in human HL60 cells at 10 uM after 24 hrs by propidium iodide staining-based flow cytometry (reference value: 1.49%); assay type: functional
[8] = Cell cycle arrest in human HL60 cells assessed as accumulation at G2 phase at 20 uM after 24 hrs by propidium iodide staining-based flow cytometry (reference value: 2.39%); assay type: functional; conditions: HL-60
HL-60 [9] = assay: Induction of apoptosis in human HL60 cells assessed as loss of mitochondrial membrane potential at 20 uM after 24 hrs by Rhodamine-123 staining-based flow cytometric analysis (reference value: 6%); assay type: functional
[10] = Cell cycle arrest in human HL60 cells assessed as accumulation at G2 phase at 30 uM after 24 hrs by propidium iodide staining-based flow cytometry (reference value: 2.39%); assay type: functional; conditions: HL-60
HL-60 [11] = assay: Induction of apoptosis in human HL60 cells at 20 uM after 24 hrs by propidium iodide staining-based flow cytometry (reference value: 1.49%); assay type: functional
HL-60 [12] = assay: Induction of apoptosis in human HL60 cells assessed as loss of mitochondrial membrane potential at 10 uM after 24 hrs by Rhodamine-123 staining-based flow cytometric analysis (reference value: 6%); assay type: functional
[13] = Cell cycle arrest in human HL60 cells assessed as accumulation at S phase at 20 uM after 24 hrs by propidium iodide staining-based flow cytometry (reference value: 46.82%); assay type: functional; conditions: HL-60
HL-60 [14] = assay: Induction of apoptosis in human HL60 cells at 30 uM after 24 hrs by propidium iodide staining-based flow cytometry (reference value: 1.49%); assay type: functional
HL-60 [15] = assay: Induction of apoptosis in human HL60 cells assessed as membrane blebbing at 20 to 30 uM after 24 hrs by fluorescent microscopy; assay type: functional, cell-based
[16] = Cell cycle arrest in human HL60 cells assessed as accumulation at G1 phase at 20 uM after 24 hrs by propidium iodide staining-based flow cytometry (reference value: 50.80%); assay type: functional; conditions: HL-60
[17] = Cell cycle arrest in human HL60 cells assessed as accumulation at G2 phase at 10 uM after 24 hrs by propidium iodide staining-based flow cytometry (reference value: 2.39%); assay type: functional; conditions: HL-60
HL-60 [18] = assay: Cytotoxicity against human HL60 cells by MTT assay; assay type: functional, cell-based; conditions: TDE = time-dependent effect
Procedure, shortened: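 Cells grown in RPMI-1640 with 10% heat-inactivated FBS at 37 °C, 5% CO₂, seeded at 6000 cells/well and exposed to test material for 48 hr. DMSO vehicle kept below 1% final. MTT (2.5 mg/mL) added for 4 hr, formazan dissolved in DMSO, OD read at 540 nm (reference 620 nm). Growth calculated as treated vs untreated absorbance.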

[19] = Cell cycle arrest in human HL60 cells assessed as accumulation at G1 phase at 30 uM after 24 hrs by propidium iodide staining-based flow cytometry (reference value: 50.80%); assay type: functional; conditions: HL-60
[20] = Cell cycle arrest in human HL60 cells assessed as accumulation at S phase at 10 uM after 24 hrs by propidium iodide staining-based flow cytometry (reference value: 46.82%); assay type: functional; conditions: HL-60
[21] = Cell cycle arrest in human HL60 cells assessed as accumulation at G1 phase at 10 uM after 24 hrs by propidium iodide staining-based flow cytometry (reference value: 50.80%); assay type: functional; conditions: HL-60
[22] = Cell cycle arrest in human HL60 cells assessed as accumulation at S phase at 30 uM after 24 hrs by propidium iodide staining-based flow cytometry (reference value: 46.82%); assay type: functional; conditions: HL-60
HL-60 [23] = assay: Induction of apoptosis in human HL60 cells assessed as loss of mitochondrial membrane potential at 30 uM after 24 hrs by Rhodamine-123 staining-based flow cytometric analysis (reference value: 6%); assay type: functional
HL-60 [24] = assay: Induction of apoptosis in human HL60 cells assessed as nuclear fragmentation at 20 to 30 uM after 24 hrs by fluorescent microscopy; assay type: functional, cell-based

Structure (SMILES) | IC50 [1] [µM] | IC50 [2] [µM] | IC50 (HT-29) [µM] | IC50 [3] [µM] | IC50 [4] [µM] | other results
Oc1ccc([Se][Se]c2ccc(O)cc2)cc1 | 13 | 27 | 37 | 33 | 29 | 
c1ccc2c([Se][Se]c3cccc4ccccc34)cccc2c1 | 16 | 25 | 34 | 32 | 40 | 
Cc1cccc(C)c1[Se][Se]c1c(C)cccc1C | 27 | 39 | 35 | 40 | 33 | 
c1ccc([Se][Se]c2ccccc2)cc1 | 32 | 38 | 31 | 38 | 42 | 
COc1ccc([Se][Se]c2ccc(OC)cc2)cc1 | 12 | 26 | 24 | 28 | 27 | 
c1ccc([Se][Se]c2ccccn2)nc1 | 28 | 27 | 30 | 29 | 26 | 
FC(F)(F)c1cc([Se][Se]c2cc(C(F)(F)F)cc(C(F)(F)F)c2)cc(C(F)(F)F)c1 | 8 | 20 | 21 | 24 | 13 | Activity (HL-60 [5]): Active; Activity (HL-60 [6]): Dose-dependent effect; Activity (HL-60 [7]): 2.45%; Activity [8]: 3.78%; Activity (HL-60 [9]): 20%; Activity [10]: 0%; Activity (HL-60 [11]): 5.65%; Activity (HL-60 [12]): 11%; Activity [13]: 45.5%; Activity (HL-60 [14]): 23.94%; Activity (HL-60 [15]): Active; Activity [16]: 50.8%; Activity [17]: 1.93%; inhibition (HL-60 [18]): tde; Activity [19]: 46.1%; Activity [20]: 48.4%; Activity [21]: 49.7%; Activity [22]: 53.9%; Activity (HL-60 [23]): 58%; Activity (HL-60 [24]): Active
OCc1ccc([Se][Se]c2ccc(CO)cc2)cc1 | 11 | 24 | 27 | 30 | 26 | 
Cc1ccc([Se][Se]c2ccc(C)cc2)cc1 | 33 | 31 | 37 | 29 | 29 | 
Oc1ccccc1[Se][Se]c1ccccc1O | 14 | 21 | 23 |  | 25 | 
OCc1ccccc1[Se][Se]c1ccccc1CO | 14 | 16 | 25 | 27 | 28 | 
Cc1cc(C)cc([Se][Se]c2cc(C)cc(C)c2)c1 | 23 | 34 | 36 | 33 | 30 | 
CCc1ccccc1[Se][Se]c1ccccc1CC | 28 | 38 | 56 | 42 | 43 | 
